Results on 1 substance are retold here after article PMC10952047 (iScience, 2024).

No end group written: not given here.

For the assay, the target named is T1, CKR-1 (Caenorhabditis elegans, UniProt P91487).
T1 sequence (P91487 1-421): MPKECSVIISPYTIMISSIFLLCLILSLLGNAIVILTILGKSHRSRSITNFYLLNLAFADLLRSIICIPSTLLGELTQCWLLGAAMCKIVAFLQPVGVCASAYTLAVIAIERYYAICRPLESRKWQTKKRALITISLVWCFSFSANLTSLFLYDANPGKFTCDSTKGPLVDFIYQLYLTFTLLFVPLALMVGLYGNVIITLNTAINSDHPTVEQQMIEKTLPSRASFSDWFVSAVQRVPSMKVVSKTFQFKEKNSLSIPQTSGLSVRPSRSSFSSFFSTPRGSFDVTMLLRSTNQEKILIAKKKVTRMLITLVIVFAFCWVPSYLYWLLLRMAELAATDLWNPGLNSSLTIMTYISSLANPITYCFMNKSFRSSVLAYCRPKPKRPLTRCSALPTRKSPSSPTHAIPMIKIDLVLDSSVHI
Format: cell-based, C. elegans. Summed up:
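CKR-1 cDNA cloned into pGH19, and 50 ng sense cRNA injected per oocyte. Oocytes kept 2-3 days at 18°C in ND96. TEVC at -80 mV with 3 M KCl electrodes. Perfusion switched from ND96 to high-K+ bath (96 mM KCl, pH 7.3) to read […] Ca2+-gated Cl- currents evoked by synthetic peptide. Washout in high-K+, then ND96.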

The substance DYRPLQF-NH2 [NLP-12a] had an EC50 of 26.5 nM. The “EC50 of NLP-12a relative to NLP-18a” value (ratio of EC50 values, X. laevis oocytes expressing CKR-1) was “approximately twice that of NLP-18a”.

Usually EC50 stands for the concentration needed to bring the measured effect to its halfway point. Read a high EC50 as a less potent agent.
